Structures are written as SMILES. A value given as a limit tells only on which side of the number the result lay.

A short description of assay [1]: Inhibition of Trypanosoma cruzi trans-sialidase containing catalytic domain (N58F, R200K) and lectin-like domain (S495 K, V496G, E520K, D593G, I597D, H599R) mutation expressed in Escherichia coli JM109 assessed as MuNANA substrate hydrolysis in presence of 0.1% Triton X-100 by discontinuous fluorimetric assay. The essentials:
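Recombinant TcTS lacking the C-terminal SAPA repeat, His-tagged (pTrcHisA) and purified by cation exchange, Ni affinity and gel filtration. Conditions: 8 ng/ml enzyme, 50 µM MuNANA, 50 mM Tris-HCl pH 7.5, 0.1% Triton X-100, 10% DMSO, 25 °C for 30 min. Stopped with 0.2 M Na2CO3 pH 10. Released Mu read at ex 355/em 460 nm in two or three replicates, corrected for compound fluorescence interference.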

A further assay concerns the target Sialidase-2 (Homo sapiens, UniProt Q9Y3R4). As to the kind of experiment: Inhibition of human Neu2 assessed as MuNANA substrate hydrolysis in presence of 0.1% Triton X-100 by discontinuous fluorimetric assay. In a few lines: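 Recombinant human Neu2 expressed from pET15b in E. coli BL21(DE3) and purified on DEAE and His-Trap columns. Reactions were quenched with 0.2 M Na2CO3 (pH 10), and released 4-methylumbelliferone was read at ex 355/em 460 nm. Runs were in duplicate or triplicate, corrected for compound fluorescence interference.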

Assay [2] in a line: Selectivity for Trypanosoma cruzi trans-sialidase mutant over human Neu2.
A short description of assay [3]: Noncompetitive inhibition of Trypanosoma cruzi trans-sialidase containing catalytic domain (N58F, R200K) and lectin-like domain (S495 K, V496G, E520K, D593G, I597D, H599R) mutation expressed in Escherichia coli JM109 by discontinuous fluorimetric assay using Lineweaver-Burke plot. In a few lines:
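Same MuNANA hydrolysis assay with purified recombinant TcTS at 25 °C in Tris-HCl pH 7.5. MuNANA was varied over 25–200 µM against several inhibitor concentrations, in triplicate. The inhibition mode was assigned by best fit, and Ki for noncompetitive inhibition was taken from the Lineweaver–Burk double-reciprocal plot.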

For another assay, the system named is Trypanosoma cruzi. The assay can be described thus: Antiparasitic effect against Trypanosoma cruzi assessed as induction of parasite lysis. The format is functional, organism-based.

Sequence of Sialidase-2 (Q9Y3R4 whole entry): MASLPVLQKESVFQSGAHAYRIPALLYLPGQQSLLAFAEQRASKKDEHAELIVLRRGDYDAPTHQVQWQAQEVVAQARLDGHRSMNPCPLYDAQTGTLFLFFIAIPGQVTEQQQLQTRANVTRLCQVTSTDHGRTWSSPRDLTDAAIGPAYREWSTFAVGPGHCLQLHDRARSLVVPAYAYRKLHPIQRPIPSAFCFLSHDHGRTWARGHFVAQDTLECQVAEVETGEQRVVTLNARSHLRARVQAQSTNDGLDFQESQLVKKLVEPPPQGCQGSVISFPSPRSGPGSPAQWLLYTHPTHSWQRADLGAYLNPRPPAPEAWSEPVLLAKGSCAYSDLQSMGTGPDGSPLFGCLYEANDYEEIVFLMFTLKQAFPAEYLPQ

With `O=C(O)c1cc(O)c2c(c1)C(=O)c1cc(O)c(Cl)c(O)c1C2=O`, the IC50 in assay [1] is 0.58 µM; on Sialidase-2, over 100 µM. In addition, in assay [2], the Ratio IC50 was over 170. For the same compound, in assay [3], affinity was put at a Ki of 0.89 µM.
Turning to `O=c1cc(-c2ccccc2O)oc2cc(O)cc(O)c12`, the IC50 in assay [1] is 360 µM; at Sialidase-2 it was 70 µM. Moreover, the Ratio IC50 in assay [2] came to 0.2.
For `O=c1cc(-c2ccc(O)cc2)oc2cc(O)ccc12`, in that order: over 1000 µM, 470 µM and under 0.5.
For `O=C(O)c1ccc2c(c1)C(=O)c1ccccc1C2=O` the same measures were 430 µM, 800 µM and 1.9.
With `O=c1cc(-c2ccc(O)cc2)oc2cccc(O)c12`, the IC50 (in assay [1]; at Sialidase-2) was over 1000 µM throughout.
Consider `O=c1cc(-c2ccccc2)oc2cccc(O)c12` [5-HYDROXYFLAVONE], for which the concentration for half-maximal inhibition (IC50) (in assay [1]; on Sialidase-2) was over 1000 µM in each case.
For `Oc1cc(O)c2c(c1)O[C@@H](c1ccc(O)c(O)c1)[C@H](O)C2` [(-)-CATECHIN], the IC50 (in assay [1]; on Sialidase-2) was over 1000 µM each time.
As for `COc1ccc(-c2cc(=O)c3c(O)cc(O)cc3o2)cc1` [ACACETIN], the IC50 (in assay [1]; on Sialidase-2) was over 1000 µM throughout.
Take `O=c1cc(-c2ccc(O)cc2)oc2cc(O)cc(O)c12` [APIGENIN]: the figures for the IC50 (in assay [1]; at Sialidase-2; with Trypanosoma cruzi) were 78 µM, 570 µM and 680 µM, respectively. The Ratio IC50 in assay [2] was found to be 7.3. The affinity in assay [3] corresponds to a Ki of 60 µM.
As to `O=c1cc(-c2ccccc2)oc2cc(O)c(O)c(O)c12` [BAICALEIN], the IC50 came out at 100 µM in assay [1] and 130 µM on Sialidase-2. Also, the Ratio IC50 in assay [2] came out at 1.3.
`O=c1cc(-c2ccccc2)oc2cc(O)cc(O)c12` [CHRYSIN]: the IC50 in assay [1] turned out to be 340 µM; on Sialidase-2, 890 µM. In addition, in assay [2], the Ratio IC50 was determined as 2.6.
For `O=C1c2cccc(O)c2C(=O)c2c(O)cccc21` [DANTHRON] the same measures were 710 µM, over 1000 µM and over 1.4.
For `Cc1cc(O)c2c(c1)C(=O)c1cc(O)cc(O)c1C2=O` [EMODIN], in that order: 110 µM, 760 µM and 6.9.
For `O=c1c(-c2ccc(O)cc2)coc2cc(O)cc(O)c12` [GENISTEIN], in that order: 230 µM, 380 µM and 1.7.
As for `COc1cc(O)c2c(=O)cc(-c3ccc(O)cc3)oc2c1` [GENKWANIN], the IC50 was 140 µM in assay [1] and over 1000 µM on Sialidase-2.
Regarding `O=c1c(O)c(-c2ccc(O)cc2)oc2cc(O)cc(O)c12` [KAEMPFEROL], the IC50 came out at 110 µM in assay [1] and 230 µM on Sialidase-2. For the same compound, in assay [2], the Ratio IC50 came to 2.1.
Turning to `O=c1cc(-c2ccc(O)c(O)c2)oc2cc(O)cc(O)c12` [LUTEOLIN], the IC50 in assay [1] was 22 µM; on Sialidase-2 it was 130 µM. For the same compound, the Ratio IC50 in assay [2] came to 5.9.
For `O=c1c(O)c(-c2cc(O)c(O)c(O)c2)oc2cc(O)cc(O)c12` [MYRICETIN] the same measures were 17 µM, 150 µM and 8.8.
For `O=c1c(O)c(-c2ccc(O)c(O)c2)oc2cc(O)cc(O)c12` [QUERCETIN], the values for the IC50 (in assay [1]; on Sialidase-2) were 58 µM and 160 µM, respectively. The Ratio IC50 in assay [2] was determined as 2.8.
For `O=C(O)c1cc(O)c2c(c1)C(=O)c1cccc(O)c1C2=O` [RHEIN], in that order: 14 µM, 130 µM and 9.3.
As to `COc1cc(O)c2c(c1)O[C@H](c1ccc(O)cc1)CC2=O` [SAKURANETIN], the IC50 in assay [1] was over 1000 µM; on Sialidase-2 it was 890 µM. Also, the Ratio IC50 in assay [2] was under 0.9.
Regarding `O=c1cc(-c2ccc(O)cc2)oc2cc(O)c(O)c(O)c12` [SCUTELLAREIN], the IC50 was 50 µM in assay [1] and 55 µM on Sialidase-2. In assay [2], the Ratio IC50 stood at 1.1.
For `O=c1cc(-c2cc(O)c(O)c(O)c2)oc2cc(O)cc(O)c12` [TRICETIN], in that order: 39 µM, 130 µM and 3.3.

Source of the values: ChEMBL document CHEMBL1154902, “Potent inhibitor scaffold against Trypanosoma cruzi trans-sialidase” (Bioorg Med Chem, 2010).
